Hits are enriched below; roughly 3.3% of the tested compounds scored in any of these assays.
PRMT1 FP inh: PRMT1 methyltransferase inhibitors, primary screen, biochemical, fluorescence polarization; recombinant PRMT1, activity-based probe fluorescence polarization; inhibition, % at 2.79 µM; 370,000 tested, 1.3% active;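 active = inhibition above about 21% made by adding two undisclosed values, limit read from the data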
SIAE inh: human SIAE inhibitors, primary screen, biochemical, fluorescence polarization, FP-Rh probe, 1536-well HTS | SIAE FP-Rh probe binding | inhibition, % at 9.66 µM | 370,000 tested, 0.69% active | AID 1053197, 2014;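 active = inhibition above a cutoff: mean of compounds within the control limits plus 3 SD of those, cut at about 17% in these data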;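 note: 0% = plate median of compound wells and 100% = probe without SIAE protein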
rCAG binder-1: binders of r(CAG) RNA repeats, primary screen, biochemical, fluorescence | inhibition, % at 3 µM | r(CAG) RNA repeat, TO-PRO-1 dye displacement fluorescence | AID 651821, 2012 | 370,000 tested, 1.3% active;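 active = inhibition above the plate cutoff, the mean of all test compounds on that plate plus 3 SD, cut at about 35% in these data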;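 note: 0% = DMSO alone and 100% = 100 µM mitoxantrone as full dye displacement; higher means more dye released from RNA so lower well fluorescence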
TCR CD3 inh: inhibitors of human TCR-CD3 interaction, primary screen, biochemical, fluorescence, TAMRA-labeled TCR probe | 360,000 tested, 0.37% active | T-cell receptor (TCR) | inhibition, % at 9.4 µM | AID 651800, 2012; in the data active = inhibition above about 19%;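 note: recombinant mutant TCR 2C K166C tagged with TAMRA read by polarization; 0% = receptor in buffer alone and 100% = receptor with positive control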
ABHD4 inh: ABHD4 inhibitors, primary screen, biochemical, fluorescence polarization, mouse; (Lyso)-N-acylphosphatidylethanolamine lipase (Mus musculus), Q8VD66; purified mABHD4, FP-Rh probe fluorescence polarization; inhibition, % at 8.92 µM; 370,000 tested, 0.54% active; AID 720543, 2013;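 active = inhibition exceeding the mean over every tested compound plus 3 SD, cut at about 30% in these data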;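 note: 0% = plate median of compound wells and 100% = S159A mutant with DMSO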
Target sequence (Q8VD66 whole entry, looked up): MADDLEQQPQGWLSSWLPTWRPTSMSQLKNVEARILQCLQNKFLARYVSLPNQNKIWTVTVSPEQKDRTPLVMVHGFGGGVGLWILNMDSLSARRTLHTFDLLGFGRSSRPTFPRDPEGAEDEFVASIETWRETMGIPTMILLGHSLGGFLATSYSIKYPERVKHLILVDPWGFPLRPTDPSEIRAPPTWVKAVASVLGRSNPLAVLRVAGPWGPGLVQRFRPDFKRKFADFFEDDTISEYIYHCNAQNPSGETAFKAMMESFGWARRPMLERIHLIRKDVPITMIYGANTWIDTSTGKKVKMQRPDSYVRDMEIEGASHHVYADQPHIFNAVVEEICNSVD
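Doses – 8.92 µM, single dose · Material – wild-type mouse ABHD4 protein · Replication – single well per compound (singlicate) · Measure – percent inhibition of probe binding, normalized to plate controls · Schedule – 45 min compound pre-incubation plus 60 min probe step, 25 °C · Detection – fluorescence polarization with parallel and perpendicular emission, 525/598 nm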
rCAG bind conf: small molecules binding CAG repeat RNA – biochemical, fluorescence, confirmation | inhibition, % at 3 µM | r(CAG) RNA repeat, TO-PRO-1 dye displacement fluorescence | shares compounds with rCAG binder-1 | AID 652065, 2013 | 4,300 tested, 70% active;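 active = inhibition above a per-plate cutoff, the mean inhibition of sample wells plus 3 SD, cut at about 35% in these data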;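 note: loss of TO-PRO-1 fluorescence as compound displaces dye from 1x1 AA loop RNA; 0% = DMSO only wells and 100% = 100 µM mitoxantrone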
dCAG dye counter: displacement of TO-PRO-1 from CAG DNA duplex, counter-screen for rCAG RNA repeat binder project, biochemical, fluorescence, TO-PRO-1 dye, d(CAG) DNA oligo. shares compounds with rCAG binder-1. d(CAG) DNA oligo TO-PRO-1 dye displacement. inhibition, % at 3 µM. 4,300 tested, 94% active;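 active = inhibition above its plate's cutoff, the mean test-well inhibition plus 3 SD, cut at about 4.8% in these data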;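 note: 0% = DNA dye mix with DMSO and 100% = 100 µM mitoxantrone; hits displace the dye from DNA and so lower well fluorescence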
dCAG dye DR: inhibitors of DNA CAG/GTC TO-PRO-1 complex, dose response, counter-screen for rCAG RNA repeat binder project, biochemical, fluorescence, TO-PRO-1 dye; AID 686960, 2013; shares compounds with rCAG binder-1; DNA CAG/GTC duplex TO-PRO-1 dye displacement fluorescence; IC50, µM; 250 tested, 20% active; in the data active = IC50 below about 10 µM
dCAG DNA bind: TO-PRO-1 dye complex inhibitors on d(CAG) DNA, dose response, counter-screen, biochemical, fluorescence, late stage. 30 tested, 80% active. IC50, µM. AID 720649, 2013. d(CAG) DNA duplex TO-PRO-1 dye displacement. shares compounds with rCAG binder-1
rCAG binder-2: molecules binding r(CAG) RNA repeats, late stage dose response, late-stage follow-up, biochemical, fluorescence, dose response, powder samples | shares compounds with rCAG binder-1 | r(CAG) RNA TO-PRO-1 dye displacement | IC50, µM | 30 tested, 100% active
* = called active by the depositor; i = inactive; . = no result given. Unless noted, the rule behind the calls is not given here.

SMILES	PRMT1 FP inh	SIAE inh	rCAG binder-1	TCR CD3 inh	ABHD4 inh	rCAG bind conf	dCAG dye counter	others
COc1ccccc1C(=O)Nc1ccc(C(=O)Nc2ccccc2C(=O)O)cc1	5	-88	42*	-2	-21	60*	20*
CSc1cccc(NC(=O)Nc2nc3c(C)cccc3s2)c1	0	-25	52*	4	-7	45*	34*
Cc1ccc(C(=O)NNC(=O)c2ccncc2)cc1C	-3	4	1	1	5	.	.
O=C1CS(=O)(=O)N(Cc2ccccc2F)c2ccc(Br)cc21	2	-13	44*	-2	-63	29	13*
CCCCNC(=S)NNC(=O)c1cc(-c2cccnc2)nc2ccccc12	2	-9	43*	1	-1	32	7.7*
CCSc1nnc(NC(=O)c2nc(S(=O)(=O)Cc3ccc(F)cc3)ncc2Cl)s1	2	2	36*	2	1	29	5.8*
CCc1nnc(NS(=O)(=O)c2ccc(NC(=O)c3ccc([N+](=O)[O-])s3)cc2)s1	-1	-2	61*	6	24	48*	15*
CC(C)(C)c1ccc(/C=N/Nc2ccc(C(=O)O)cc2)cc1	6	3	39*	2	3	36*	8.8*
O=C(COC(=O)c1ccc(NS(=O)(=O)c2cccs2)cc1O)Nc1nc2ccccc2s1	-1	-66	73*	3	-92	64*	29*
CO[C@@H]1[C@@H](OC(N)=O)[C@@H](O)[C@H](Oc2ccc3c(O)c(NC(=O)c4ccc(O)c(CC=C(C)C)c4)c(=O)oc3c2C)OC1(C)C	-1	0	50*	1	15	56*	26*
COCCNC(=O)C1(C)Cc2c(-c3ccc4c(c3)OCO4)ccnc2O1 (stereo unspecified)	2	2	1	-4	4	.	.
C[C@H]1[C@H](NC(=O)c2ccc(Cl)c(Cl)c2)CC[C@@]23CCCN2C(=O)CCC[C@@H]13	0	7	.	.	2	.	.
COc1ccc(CN(CCN2CCOCC2)C(=O)c2cc(F)ccc2C)cc1OC	-2	5	1	.	1	.	.
Cc1cc(C)c(S(=O)(=O)Nc2nnc(C3CCCCC3)s2)c(C)c1	1	-2	72*	5	-30	59*	25*
Cc1noc(NS(=O)(=O)c2ccc(NC(=O)c3nn(-c4ccccc4)ccc3=O)cc2)c1C	-1	-10	35*	6	-1	21	5.7*
COC(=O)C[C@H]1CC[C@H]2[C@H](COc3ccc(NC(=O)C4CCOCC4)cc3C(=O)N2C)O1	-1	-1	3	.	-3	.	.

Screening results from PubChem.
